{"source": "ChEMBL document CHEMBL2157993", "about": "“Urea-based inhibitors of Trypanosoma brucei methionyl-tRNA synthetase: selectivity and in vivo characterization” (J Med Chem, 2012)", "key": {"Trypanosoma brucei [1]": {"system": "Trypanosoma brucei", "assay": "Binding affinity to Trypanosoma brucei MetRS at 100 uM by thermal shift assay", "in_short": "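Thermal shift (ΔTm) read-out with T. brucei MetRS at 0.4 mg/ml and 5% DMSO; otherwise per an earlier protocol. The test agent was at the single concentration in the curator's line. Repeated three times independently.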"}, "[2]": {"assay": "Inhibition of Trypanosoma brucei MetRS aminoacylation activity assessed as reduction in [3H]methionine incorporation into Escherichia coli tRNA pre-incubated for 15 mins before tRNA addition and measured after 120 mins by scintillation counting", "in_short": "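Recombinant enzyme at 10 nM, preincubated 15 min with 12-point two-fold inhibitor dilutions in 25 mM HEPES pH 7.9, 10 mM MgCl2, 50 mM KCl, spermine, BSA, DTT, 1% DMSO and pyrophosphatase. Reaction started with 400 μg/mL E. coli tRNA, 0.1 mM ATP and 250 nM [3H]methionine, run 120 min at room temperature. TCA-precipitated and filtered for scintillation counting. Quadruplicate, with IC50 by sigmoidal fit.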"}, "[3]": {"assay": "Selectivity ratio of IC50 for human MetRS to IC50 for Trypanosoma brucei MetRS", "in_short": "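Ratio of the human mitochondrial MetRS IC50 to the T. brucei MetRS IC50, each from a [3H]methionine aminoacylation assay.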"}, "[4]": {"system": "Trypanosoma brucei brucei", "assay": "Growth inhibition of Trypanosoma brucei brucei 427 blood stream forms after 48 hrs by alamar blue assay", "format": "functional, organism-based", "conditions": "Trypanosoma brucei, 427, 48 h", "in_short": "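Strain 427 bloodstream forms cultured in HMI-9 with 10% FBS at 37°C, 5% CO2. Triplicate wells seeded at 5×10^4 trypomastigotes with serial compound dilutions from 20 mM DMSO stocks. AlamarBlue read-out at 48 h, with pentamidine as the positive control.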"}, "[5]": {"assay": "Cytotoxicity against human CRL8155 cells incubated for 48 hrs by alamar blue assay", "format": "cell-based", "conditions": "CRL8155, 48 h", "in_short": "(§1)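 […] cells in RPMI or HepG2 cells in DMEM/F-12, each with 10% serum, seeded at 5×10^3 per well. Exposed to serial compound dilutions for 48 h.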"}, "[6]": {"assay": "Permeability across MDCK2-MDR1 cells expressing MDR1 at 3 uM in absence of 2 uM P-gp inhibitor Elacridal by mass spectroscopy", "format": "ADME, cell-based, Canis lupus familiaris", "conditions": "dog, mdck-ii", "in_short": "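MDR1-MDCKII cells seeded on Transwell inserts and assayed 3 days later at 37°C in HBSS with glucose and HEPES. Monolayers preincubated about 30 min with or without 2 μM elacridar, then given compound at 3 μM final (apical). After 60 min shaking, both chambers were sampled for MS. Integrity checked by Lucifer Yellow and TEER. Triplicate. Papp(A-B) and AQ calculated.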"}, "[7]": {"molecular_target": "ATP-dependent translocase ABCB1 (Homo sapiens, UniProt P08183)", "sequence (P08183 whole entry)": "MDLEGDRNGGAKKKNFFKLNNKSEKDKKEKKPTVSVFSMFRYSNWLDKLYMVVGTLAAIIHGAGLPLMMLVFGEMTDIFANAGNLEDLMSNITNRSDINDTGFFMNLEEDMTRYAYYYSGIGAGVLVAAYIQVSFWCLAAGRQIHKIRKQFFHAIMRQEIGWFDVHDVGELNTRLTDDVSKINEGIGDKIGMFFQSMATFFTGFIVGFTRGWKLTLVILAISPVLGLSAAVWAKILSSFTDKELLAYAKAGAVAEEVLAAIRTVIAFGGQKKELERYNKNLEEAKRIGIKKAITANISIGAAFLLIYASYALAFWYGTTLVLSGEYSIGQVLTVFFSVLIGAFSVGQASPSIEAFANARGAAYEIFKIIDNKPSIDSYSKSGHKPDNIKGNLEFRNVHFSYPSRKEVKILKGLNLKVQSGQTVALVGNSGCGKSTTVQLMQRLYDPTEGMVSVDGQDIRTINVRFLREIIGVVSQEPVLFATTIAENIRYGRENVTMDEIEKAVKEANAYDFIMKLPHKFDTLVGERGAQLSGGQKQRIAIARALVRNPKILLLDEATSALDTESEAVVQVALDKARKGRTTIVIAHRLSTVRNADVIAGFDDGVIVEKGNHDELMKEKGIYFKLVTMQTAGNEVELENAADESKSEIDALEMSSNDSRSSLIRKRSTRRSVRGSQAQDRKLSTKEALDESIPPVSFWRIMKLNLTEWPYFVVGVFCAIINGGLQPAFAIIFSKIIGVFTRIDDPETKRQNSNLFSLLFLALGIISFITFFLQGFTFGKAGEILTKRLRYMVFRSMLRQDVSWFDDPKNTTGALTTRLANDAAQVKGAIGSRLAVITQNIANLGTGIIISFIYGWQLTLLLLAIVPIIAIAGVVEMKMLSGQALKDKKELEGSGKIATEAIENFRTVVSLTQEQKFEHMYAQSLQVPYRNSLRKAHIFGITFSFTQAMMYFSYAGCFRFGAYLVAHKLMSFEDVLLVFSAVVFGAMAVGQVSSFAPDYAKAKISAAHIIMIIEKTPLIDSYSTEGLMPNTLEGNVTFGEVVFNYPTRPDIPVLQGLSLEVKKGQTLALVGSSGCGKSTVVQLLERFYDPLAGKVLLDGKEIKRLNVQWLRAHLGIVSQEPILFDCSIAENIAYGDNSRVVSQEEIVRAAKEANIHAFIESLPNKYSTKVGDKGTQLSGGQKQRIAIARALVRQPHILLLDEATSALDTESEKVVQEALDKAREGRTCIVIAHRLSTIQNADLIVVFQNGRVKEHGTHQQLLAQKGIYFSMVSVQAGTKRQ", "assay": "Binding affinity to MDR1 expressed in MDCK2 cells assessed as absorptive quotient at 3 uM in absence of 2 uM by mass spectroscopy", "format": "ADME, cell-based", "conditions": "dog, mdck-ii", "in_short": "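Monolayers preincubated about 30 min with or without 2 μM elacridar, then given compound at 3 μM final (apical). After 60 min shaking, both chambers were sampled for MS. Integrity checked by Lucifer Yellow and TEER. Triplicate. Papp(A-B) and AQ calculated.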"}, "[8]": {"assay": "Cmax in mouse at 50 mg/kg, po administered as single dose measured over 6 hrs by MS/MS method", "format": "ADME, organism-based", "parameters": "dose 50 mg/kg, route oral", "conditions": "in vivo", "in_short": "(§2)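 Mice, three per group, given one oral dose of 50 mg/kg in 5% DMSO, 3% EtOH, 7% Tween 80 in saline. Tail-snip blood taken at 0.5, 1, 2, 3, 4 and 6 h. Plasma extracted with acetonitrile and quantified by LC-MS/MS.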"}, "[9]": {"assay": "Tmax in mouse at 50 mg/kg, po administered as single dose measured over 6 hrs by MS/MS method", "format": "ADME, organism-based", "parameters": "dose 50 mg/kg, route oral", "conditions": "in vivo", "in_short": "as §2"}, "[10]": {"assay": "Half life in mouse at 50 mg/kg, po administered as single dose measured over 6 hrs by MS/MS method", "format": "ADME, organism-based", "parameters": "dose 50 mg/kg, route oral", "conditions": "in vivo", "in_short": "as §2"}, "[11]": {"assay": "AUC in mouse at 50 mg/kg, po administered as single dose measured over 6 hrs by MS/MS method", "format": "ADME, organism-based, Plasma", "parameters": "time < 6 hr, dose 50 mg/kg, route oral", "conditions": "plasma", "in_short": "as §2"}, "[12]": {"assay": "Selectivity index, ratio of EC50 for human CRL8155 cells to EC50 for Trypanosoma brucei brucei 427", "format": "toxicity", "conditions": "read-out: Ratio EC50"}, "[13]": {"assay": "Selectivity index, ratio of EC50 for human HepG2 cells to EC50 for Trypanosoma brucei brucei 427", "format": "toxicity, cell-based", "conditions": "read-out: Ratio EC50"}, "HepG2": {"system": "HepG2", "assay": "Cytotoxicity against human HepG2 cells incubated for 48 hrs by alamar blue assay", "format": "cell-based", "conditions": "HepG2, 48 h", "in_short": "as §1"}, "[14]": {"assay": "Drug level in Swiss Webster mouse brain at 5 mg/kg, ip after 60 mins by MS/MS method", "format": "ADME, organism-based", "parameters": "dose 5 mg/kg, route intraperitoneal", "conditions": "read-out: Drug uptake", "in_short": "(§3)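 Female Swiss Webster mice, 6-8 weeks old, three per compound, given 5 mg/kg IP in 5% DMSO/3% EtOH/7% Tween 80 saline. Killed at 1 h. Plasma and homogenised brain extracted with acetonitrile containing an extraction standard, with spiked blank brains used for standardisation. Quantified by LC-MS/MS.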"}, "[15]": {"assay": "Plasma concentration in Swiss Webster mouse at 5 mg/kg, ip after 60 mins by MS/MS method", "format": "ADME, organism-based", "parameters": "dose 5 mg/kg, route intraperitoneal", "in_short": "as §3"}, "Trypanosoma brucei [16]": {"system": "Trypanosoma brucei", "assay": "Inhibition of protein synthesis in Trypanosoma brucei assessed as reduction in [3H]L-histidine incorporation into proteins incubated for 4 hrs by scintillation counting", "format": "functional, organism-based"}}, "note": "Active and inactive are the calls of the source. The rule behind the calls is not given here.", "data": [{"molecule": "O=C(NCCCNCc1cc(Cl)cc(Cl)c1)Nc1cccc(O)c1", "values": [{"measurement": "ΔTm", "setting": "Trypanosoma brucei [1]", "value": 7.7, "unit": "°C"}, {"measurement": "IC50", "setting": "[2]", "value": 0.029, "unit": "µM"}, {"measurement": "Ratio IC50", "setting": "[3]", "value": 187}, {"measurement": "EC50", "setting": "[4]", "value": 0.17, "unit": "µM"}, {"measurement": "EC50", "setting": "[5]", "value": 12, "unit": "µM"}, {"measurement": "Papp", "setting": "[6]", "value": 2.9, "unit": "×10⁻⁶ cm/s"}, {"measurement": "AQ", "setting": "[7]", "value": 0.62}]}, {"molecule": "O=C(NCCCNCc1cc(Cl)cc(Cl)c1)Nc1ccc(O)cc1", "values": [{"measurement": "ΔTm", "setting": "Trypanosoma brucei [1]", "value": 5.8, "unit": "°C"}]}, {"molecule": "COc1ccccc1CNCCCNC(=O)Nc1ccccc1", "values": [{"measurement": "ΔTm", "setting": "Trypanosoma brucei [1]", "value": 1.1, "unit": "°C"}]}, {"molecule": "O=C(NCCCNCc1cc(Cl)cc(Cl)c1)Nc1ccc(Cl)cc1", "values": [{"measurement": "ΔTm", "setting": "Trypanosoma brucei [1]", "value": 5.7, "unit": "°C"}]}, {"molecule": "COc1cc(Cl)cc(CNCCCNC(=O)Nc2ccsc2)c1", "values": [{"measurement": "ΔTm", "setting": "Trypanosoma brucei [1]", "value": 7.9, "unit": "°C"}, {"measurement": "IC50", "setting": "[2]", "value": 0.019, "unit": "µM"}, {"measurement": "Ratio IC50", "setting": "[3]", "value": 347}, {"measurement": "EC50", "setting": "[4]", "value": 0.15, "unit": "µM"}, {"measurement": "EC50", "setting": "[5]", "value": 22, "unit": "µM"}, {"measurement": "Papp", "setting": "[6]", "value": 9.7, "unit": "×10⁻⁶ cm/s"}, {"measurement": "Cmax", "setting": "[8]", "value": 1290, "unit": "nM"}, {"measurement": "Tmax", "setting": "[9]", "value": 30, "unit": "min"}, {"measurement": "half-life", "setting": "[10]", "value": 82, "unit": "min"}, {"measurement": "AUC at 6 h", "setting": "[11]", "value": 2.68, "unit": "µM·h"}, {"measurement": "AQ", "setting": "[7]", "value": 0.53}, {"measurement": "selectivity ratio", "setting": "[12]", "value": 147}, {"measurement": "selectivity ratio", "setting": "[13]", "value": 147}]}, {"molecule": "COc1ccc(CNCCCNC(=O)Nc2ccccc2)cc1", "values": [{"measurement": "ΔTm", "setting": "Trypanosoma brucei [1]", "value": 1.1, "unit": "°C"}]}, {"molecule": "O=C(NCCCNCc1cc(Cl)cc(Cl)c1Cl)Nc1ccccc1", "values": [{"measurement": "ΔTm", "setting": "Trypanosoma brucei [1]", "value": 6.4, "unit": "°C"}]}, {"molecule": "Nc1ccccc1NC(=O)NCCCNCc1cc(Cl)cc(Cl)c1", "values": [{"measurement": "ΔTm", "setting": "Trypanosoma brucei [1]", "value": 4.7, "unit": "°C"}]}, {"molecule": "O=C(NCCCNCc1cc(Cl)cc(Cl)c1)Nc1ccccc1", "values": [{"measurement": "ΔTm", "setting": "Trypanosoma brucei [1]", "value": 7.8, "unit": "°C"}, {"measurement": "IC50", "setting": "[2]", "value": 0.057, "unit": "µM"}, {"measurement": "EC50", "setting": "[4]", "value": 0.415, "unit": "µM"}, {"measurement": "EC50", "setting": "HepG2", "value": 20, "unit": "µM"}, {"measurement": "Papp", "setting": "[6]", "value": 35.6, "unit": "×10⁻⁶ cm/s"}, {"measurement": "concentration at 1 h", "setting": "[14]", "value": 1800, "unit": "nM"}, {"measurement": "Cmax", "setting": "[8]", "value": 1350, "unit": "nM"}, {"measurement": "Tmax", "setting": "[9]", "value": 30, "unit": "min"}, {"measurement": "half-life", "setting": "[10]", "value": 65, "unit": "min"}, {"measurement": "AUC at 6 h", "setting": "[11]", "value": 2.53, "unit": "µM·h"}, {"measurement": "concentration at 1 h", "setting": "[15]", "value": 120, "unit": "nM"}, {"measurement": "AQ", "setting": "[7]", "value": 0.21}]}, {"molecule": "C[C@@H]1C[C@@H]([C@H](O)CC2CC(=O)NC(=O)C2)C(=O)[C@@H](C)C1", "values": [{"measurement": "inhibition", "setting": "Trypanosoma brucei [16]", "value": "Dose-dependent effect"}]}, {"molecule": "NCCCC(N)(C(=O)O)C(F)F", "note": "(stereo unspecified)", "values": [{"measurement": "inhibition", "setting": "Trypanosoma brucei [16]", "value": "inactive"}]}, {"molecule": "CCOc1ccc(CNCCCNC(=O)Nc2ccccc2)cc1", "values": [{"measurement": "ΔTm", "setting": "Trypanosoma brucei [1]", "value": 0.5, "unit": "°C"}]}, {"molecule": "CC(C)NCC(O)COc1cccc2ccccc12", "note": "(stereo unspecified) [PROPRANOLOL]", "values": [{"measurement": "AQ", "setting": "[7]", "value": "< 0.5"}]}, {"molecule": "O=C(NCCCNCc1cc(Cl)cc(Cl)c1)Nc1ccccn1", "values": [{"measurement": "ΔTm", "setting": "Trypanosoma brucei [1]", "value": 4.5, "unit": "°C"}]}, {"molecule": "CCOc1ccccc1CNCCCNC(=O)Nc1ccccc1", "values": [{"measurement": "ΔTm", "setting": "Trypanosoma brucei [1]", "value": 1.1, "unit": "°C"}]}, {"molecule": "COc1cccc(CNCCCNC(=O)Nc2ccccc2)c1", "values": [{"measurement": "ΔTm", "setting": "Trypanosoma brucei [1]", "value": 4.7, "unit": "°C"}]}, {"molecule": "O=C(NCCCNCc1cc(Cl)cc(Cl)c1)Nc1cccnc1", "values": [{"measurement": "ΔTm", "setting": "Trypanosoma brucei [1]", "value": 7.1, "unit": "°C"}]}]}
